# Results from ChEMBL document CHEMBL1139362, “Discovery of human macrophage migration inhibitory factor (MIF)-CD74 antagonists via virtual screening” (J Med Chem, 2009).
# Calls of active or inactive are those of the source. No cut-off for these calls is given here.
# Key:
# [1] = biological target: T1, MIF/CD74 (Macrophage migration inhibitory factor and HLA-DR antigens-associated invariant chain) (Homo sapiens) (UniProt P14174+P04233); assay: (§1) Inhibition of human MIF-CD74 binding; type: protein assay
# Outline: (§2)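 Compounds pre-incubated 30 min at room temperature with biotinylated recombinant human MIF (2 ng/µl), then added to wells overnight at 4 °C. Bound MIF detected with streptavidin-alkaline phosphatase and p-nitrophenyl phosphate, A405 expressed as percent of MIF-alone wells. 10–12 concentrations spanning ~500-fold; at least three independent assays.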
# [2] = biological target: T2, Macrophage migration inhibitory factor (Homo sapiens) (UniProt P14174); assay: (§3) Inhibition of human recombinant MIF tautomerase
# T2 sequence (whole entry): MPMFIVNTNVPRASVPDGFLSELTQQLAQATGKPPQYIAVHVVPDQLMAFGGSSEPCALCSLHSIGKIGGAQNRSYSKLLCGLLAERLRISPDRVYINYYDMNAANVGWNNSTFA
# [3] = biological target: T1, MIF/CD74 (Macrophage migration inhibitory factor and HLA-DR antigens-associated invariant chain) (Homo sapiens); assay: Inhibition of human MIF-CD74 binding at 10 uM; type: protein assay; design: scale not given: the % may be the effect or the level left
# [4] = biological target: T3, Macrophage migration inhibitory factor (Homo sapiens, UniProt P14174); assay: as §3
# T3 sequence (P14174 whole entry): T2 sequence (whole entry)
# [5] = biological target: T4, MIF/CD74 (Macrophage migration inhibitory factor and HLA-DR antigens-associated invariant chain) (Homo sapiens, UniProt P04233+P14174); assay: as §1; type: protein assay; outline: as §2
# T4 sequence (P14174 whole entry): T2 sequence (whole entry)
# T4 sequence (P04233 whole entry): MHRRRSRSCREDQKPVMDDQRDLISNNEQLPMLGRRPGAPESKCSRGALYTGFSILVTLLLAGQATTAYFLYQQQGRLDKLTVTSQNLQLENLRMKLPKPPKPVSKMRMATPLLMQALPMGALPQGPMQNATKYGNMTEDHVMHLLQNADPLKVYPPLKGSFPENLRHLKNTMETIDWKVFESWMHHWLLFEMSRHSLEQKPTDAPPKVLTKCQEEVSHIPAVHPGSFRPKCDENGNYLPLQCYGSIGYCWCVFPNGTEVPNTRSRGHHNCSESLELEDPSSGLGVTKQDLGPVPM
# [6] = biological target: T2, Macrophage migration inhibitory factor (Homo sapiens); assay: Inhibition of human recombinant MIF tautomerase at 10 uM; design: scale not given: the % may be the effect or the level left
SMILES,Activity [1],IC50 [5] [µM],further results
Cc1cc(C)c2ccc(C3=C(O)c4ccccc4C3=O)nc2c1O,inactive,–,–
COC(=O)C[C@H]1CC(c2ccc(O)cc2)=NO1 (racemic),–,–,Activity [2]: inactive; Activity [3]: 40%
Ic1cc(-c2ccccc2)ncn1,inactive,–,–
CC(C)(C)OC(=O)C[C@H]1CC(c2ccc(O)c(F)c2)=NO1 (racemic),–,–,IC50 [4]: 0.55 µM
O=c1[nH]nc(-c2cccs2)cc1Cc1ccc(Cl)c(Cl)c1,–,250,IC50 [4]: 430 µM
Oc1ccc(/C=C/c2ccc3cccc(O)c3n2)cc1,–,8,Activity [6]: 40%
O=C(O)c1cccc(-c2cc[nH]n2)c1,–,15,Activity [6]: 30%
CCOc1cc(/C=C2\Oc3cc(O)ccc3C2=O)ccc1O,inactive,–,–
O=c1c2ccc(F)cc2sn1-c1ccc(Cl)cc1,inactive,–,–
O=C(O)c1cccc(-n2ccnc2)c1,inactive,–,–
Oc1csc(Cc2nc(-c3ccc(-c4ccccc4)cc3)cs2)n1,–,65,IC50 [4]: 300 µM
O=C(O)c1cc(-n2cnnn2)ccc1O,–,550,Activity [2]: inactive
Oc1c(C(Nc2cccc(F)c2)c2ccccn2)ccc2cccnc12 (stereo not given),–,2.5,IC50 [4]: 530 µM
O=C(O)c1cc(-n2cnnc2)ccc1Cl,–,250,Activity [2]: inactive
CC(OC(=O)c1ccc(-c2ccc(O)cc2)cc1)C(=O)NCc1ccccc1 (stereo not given),inactive,–,–

# Continued, in another order:
Activity [1],IC50 [5] [µM],SMILES,further results
inactive,–,Cc1ccc(-n2cnc3ccccc3c2=O)cc1Cl,–
inactive,–,O=C(Nc1cccc2ccccc12)C(=O)c1c[nH]c2ccccc12,–
–,4,O=C(c1cc2ccccc2o1)N1CCc2ccccc21,–
inactive,–,OCc1nc2ccccc2n1Cc1ccc2ccccc2c1,–
inactive,–,N#C/C(=C\c1ccc(-c2ccccc2)cc1)c1ccccn1,–
inactive,–,O=c1oc2c(O)c(O)ccc2cc1-c1nc2ccccc2s1,–
–,2.5,CC(=O)Oc1ccc2nc(-c3cc4ccccc4o3)oc(=O)c2c1,–
inactive,–,CC(=O)Nc1cccc2ccc(-c3cnc4ccccc4c3)nc12,–
–,900,Oc1ccc2c(c1)oc1ccccc12,Activity [6]: 38%
–,1500,O=C(O)COc1ccc2occ(C(=O)c3ccccc3)c2c1,IC50 [4]: 980 µM
